Experimental data from ChEMBL document CHEMBL3872287, “Novel 2-Substituted 7-Azaindole and 7-Azaindazole Analogues as Potential Antiviral Agents for the Treatment of Influenza” (ACS Med Chem Lett, 2017).

Assays:
[1] = Antiviral activity against Influenza A virus (A/Puerto Rico/8/34(H1N1)) infected in MDCK cells assessed as decrease in negative strand HA RNA levels after 20 hrs by bDNA hybridization method; format: functional, Influenza A virus (A/Puerto Rico/8/1934(H1N1))
Outline: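 Viral RNA in infected cells quantified by branched DNA assay. EC90 is the test-compound concentration giving viral RNA levels equal to 10% of control wells.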

aldehyde oxidase [2] = biological target: T1, aldehyde oxidase (Homo sapiens, UniProt Q06278); assay: Drug metabolism in human liver cytosol assessed as aldehyde oxidase-mediated metabolism by measuring amount of parent compound remaining measured over 4 hrs in absence of aldehyde oxidase inhibitor raloxifene by MS/MS analysis; format: ADME; conditions: read-out: Stability
T1 sequence (Q06278 whole entry): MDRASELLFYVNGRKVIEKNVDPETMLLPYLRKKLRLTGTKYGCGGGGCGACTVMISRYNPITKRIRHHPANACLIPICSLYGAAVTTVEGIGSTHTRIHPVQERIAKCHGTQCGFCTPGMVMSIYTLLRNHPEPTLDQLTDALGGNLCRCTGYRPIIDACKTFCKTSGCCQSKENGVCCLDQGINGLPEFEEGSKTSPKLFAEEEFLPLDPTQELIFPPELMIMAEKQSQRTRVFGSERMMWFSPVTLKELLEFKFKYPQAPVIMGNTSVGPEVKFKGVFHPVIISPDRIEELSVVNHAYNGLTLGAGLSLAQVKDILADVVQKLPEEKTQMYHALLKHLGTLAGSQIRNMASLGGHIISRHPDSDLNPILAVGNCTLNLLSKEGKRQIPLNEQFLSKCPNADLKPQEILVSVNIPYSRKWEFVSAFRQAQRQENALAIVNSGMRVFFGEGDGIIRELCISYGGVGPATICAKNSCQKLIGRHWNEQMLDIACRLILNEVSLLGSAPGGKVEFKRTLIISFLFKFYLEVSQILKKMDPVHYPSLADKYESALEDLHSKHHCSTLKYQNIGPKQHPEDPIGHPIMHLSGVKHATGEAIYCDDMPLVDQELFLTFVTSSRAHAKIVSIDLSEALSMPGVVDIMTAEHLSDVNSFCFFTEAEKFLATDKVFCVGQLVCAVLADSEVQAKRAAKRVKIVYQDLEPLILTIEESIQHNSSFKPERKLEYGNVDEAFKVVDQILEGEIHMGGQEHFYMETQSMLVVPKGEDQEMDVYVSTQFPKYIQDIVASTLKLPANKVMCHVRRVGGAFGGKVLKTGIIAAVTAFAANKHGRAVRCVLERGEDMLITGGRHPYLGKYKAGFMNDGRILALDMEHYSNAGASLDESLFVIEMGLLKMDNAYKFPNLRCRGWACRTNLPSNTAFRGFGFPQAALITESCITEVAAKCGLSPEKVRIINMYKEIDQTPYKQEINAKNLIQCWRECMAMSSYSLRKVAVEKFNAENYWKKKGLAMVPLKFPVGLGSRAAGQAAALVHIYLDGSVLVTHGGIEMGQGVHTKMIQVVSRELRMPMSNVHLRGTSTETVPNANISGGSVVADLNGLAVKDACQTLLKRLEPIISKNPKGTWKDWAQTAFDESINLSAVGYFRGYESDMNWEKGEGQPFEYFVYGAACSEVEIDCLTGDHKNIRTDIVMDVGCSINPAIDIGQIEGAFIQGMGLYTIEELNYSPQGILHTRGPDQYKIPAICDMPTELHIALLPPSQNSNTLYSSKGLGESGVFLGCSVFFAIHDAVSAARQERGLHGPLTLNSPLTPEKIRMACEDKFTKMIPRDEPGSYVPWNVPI
Outline: (§1)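 Test compounds were incubated in triplicate at 1 µM in human liver cytosol (1 mg/mL protein) at 37 °C for 4 hours, with or without the aldehyde oxidase inhibitor raloxifene.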

aldehyde oxidase [3] = biological target: T1, aldehyde oxidase; assay: Drug metabolism in human liver cytosol assessed as aldehyde oxidase-mediated metabolism by measuring amount of parent compound remaining measured over 4 hrs in presence of aldehyde oxidase inhibitor raloxifene by MS/MS analysis; format: ADME; conditions: read-out: Stability; outline: as §1
[4] = Volume of distribution in steady state in rat at 1 mg/kg, iv; format: ADME, organism-based; conditions: in vivo, read-out: Vdss
[5] = Cmax in mouse at 30 mg/kg, po; format: ADME, organism-based; parameters: dose 30 mg/kg, route oral; conditions: in vivo
[6] = Half life in rat at 1 mg/kg, iv; format: ADME, organism-based; conditions: in vivo
[7] = Cmax in rat at 3 mg/kg, po; format: ADME, organism-based; parameters: dose 3 mg/kg, route oral; conditions: in vivo
[8] = AUC in mouse at 30 mg/kg, po; format: ADME, organism-based; conditions: in vivo
[9] = AUC (0 to infinity) in rat at 3 mg/kg, po; format: ADME, organism-based; parameters: dose 3 mg/kg, time infinity, route oral; conditions: in vivo
[10] = Clearance in rat at 1 mg/kg, iv; format: ADME, organism-based; conditions: in vivo
[11] = Oral bioavailability in rat at 3 mg/kg; format: ADME, organism-based; conditions: in vivo

## O=C(O)[C@H]1C2CCC(CC2)[C@@H]1Nc1nc(-c2n[nH]c3ncc(F)cc23)ncc1F
[1]; Influenza A virus, MDCK, 20 h
  EC90: 0.003 µM

## Cc1[nH]c2ncc(F)cc2c1-c1ncc(F)c(N[C@H]2CCC[C@@H](NC(=O)N3CCCC3)C2)n1
Aldehyde oxidase [2]
  remaining at 4 h: 103%
[1]; Influenza A virus, MDCK, 20 h
  EC90: 0.28 µM
Aldehyde oxidase [3]
  remaining at 4 h: 103%

## O=C(O)c1[nH]c2ncc(F)cc2c1-c1ncc(F)c(N[C@H]2CCC[C@@H](NC(=O)N3CCCC3)C2)n1
[1]; Influenza A virus, MDCK, 20 h
  EC90: 2.2 µM

## CC(O)c1[nH]c2ncc(F)cc2c1-c1ncc(F)c(N[C@H]2CCC[C@@H](NC(=O)N3CCCC3)C2)n1 (stereo in doubt; 21a)
[1]
  EC90: 0.027 µM

## O=C(N[C@@H]1CCC[C@H](Nc2nc(-c3c(CO)[nH]c4ncc(F)cc34)ncc2F)C1)N1CCCC1
[4]
  Vd: 0.6 L/kg
[5]
  Cmax: 37.7 µg/mL
Aldehyde oxidase [2]
  remaining at 4 h: 100%
[6]
  half-life: 2.3 h
[1]; Influenza A virus, MDCK, 20 h
  EC90: 0.028 µM
[7]
  Cmax: 2.8 µg/mL
[8]
  AUC: 101 µg·h/mL
Aldehyde oxidase [3]
  remaining at 4 h: 96%
[9]
  AUC(0-inf): 9.7 µg·h/mL
[10]
  clearance: 0.372 L/h/kg
[11]
  bioavailability: 100%

## O=C(N[C@@H]1CCC[C@H](Nc2nc(-c3n[nH]c4ncc(F)cc34)ncc2F)C1)c1ccsc1
Aldehyde oxidase [2]
  remaining at 4 h: 0%
[1]; Influenza A virus, MDCK, 20 h
  EC90: 0.001 µM
Aldehyde oxidase [3]
  remaining at 4 h: 107%

## O=C(N[C@@H]1CCC[C@H](Nc2nc(-c3n[nH]c4ncc(F)cc34)ncc2F)C1)N1CCOCC1
[1]; Influenza A virus, MDCK, 20 h
  EC90: 0.014 µM

## O=C(N[C@@H]1CCC[C@H](Nc2nc(-c3c[nH]c4ncc(F)cc34)ncc2F)C1)N1CCCC1
[4]
  Vd: 0.3 L/kg
[5]
  Cmax: 61.1 µg/mL
Aldehyde oxidase [2]
  remaining at 4 h: 4%
[6]
  half-life: 3.2 h
[1]; Influenza A virus, MDCK, 20 h
  EC90: 0.001 µM
[7]
  Cmax: 2.6 µg/mL
[8]
  AUC: 336 µg·h/mL
Aldehyde oxidase [3]
  remaining at 4 h: 99%
[9]
  AUC(0-inf): 30.3 µg·h/mL
[10]
  clearance: 0.072 L/h/kg
[11]
  bioavailability: 82%

## O=C(N[C@@H]1CCC[C@H](Nc2nc(-c3c(C4CC4)[nH]c4ncc(F)cc34)ncc2F)C1)N1CCCC1
[1]; Influenza A virus, MDCK, 20 h
  EC90: > 3.3 µM

## O=C(N[C@@H]1CCC[C@H](Nc2nc(-c3n[nH]c4ncc(F)cc34)ncc2F)C1)N1CCCC1
[4]
  Vd: 0.4 L/kg
[5]
  Cmax: 32.1 µg/mL
Aldehyde oxidase [2]
  remaining at 4 h: 1%
[6]
  half-life: 1.5 h
[1]; Influenza A virus, MDCK, 20 h
  EC90: 0.002 µM
[7]
  Cmax: 0.2 µg/mL
[8]
  AUC: 44.5 µg·h/mL
Aldehyde oxidase [3]
  remaining at 4 h: 101%
[9]
  AUC(0-inf): 1.2 µg·h/mL
[10]
  clearance: 0.462 L/h/kg
[11]
  bioavailability: 15.3%

## O=C(N[C@@H]1CCC[C@H](Nc2nc(-c3c(CO)[nH]c4ncc(F)cc34)ncc2F)C1)N1CC[C@@H](F)C1
Aldehyde oxidase [2]
  remaining at 4 h: 105%
[1]; Influenza A virus, MDCK, 20 h
  EC90: 0.01 µM
Aldehyde oxidase [3]
  remaining at 4 h: 114%

## O=C(N[C@@H]1CCC[C@H](Nc2nc(-c3c(/C=N/O)[nH]c4ncc(F)cc34)ncc2F)C1)N1CCCC1
[1]; Influenza A virus, MDCK, 20 h
  EC90: 0.091 µM

## Cn1cnc(C(=O)N[C@@H]2CCC[C@H](Nc3nc(-c4n[nH]c5ncc(F)cc45)ncc3F)C2)c1
Aldehyde oxidase [2]
  remaining at 4 h: 40%
[1]; Influenza A virus, MDCK, 20 h
  EC90: 0.015 µM
Aldehyde oxidase [3]
  remaining at 4 h: 103%

## CC(O)c1[nH]c2ncc(F)cc2c1-c1ncc(F)c(N[C@H]2CCC[C@@H](NC(=O)N3CCCC3)C2)n1 (stereo in doubt; 21b)
Aldehyde oxidase [2]
  remaining at 4 h: 99%
[1]
  EC90: 0.46 µM
Aldehyde oxidase [3]
  remaining at 4 h: 99%

## O=C(N[C@@H]1CCC[C@H](Nc2nc(-c3c[nH]c4ncc(F)cc34)ncc2F)C1)N1CCOCC1
Aldehyde oxidase [2]
  remaining at 4 h: 7%
Aldehyde oxidase [3]
  remaining at 4 h: 103%

## O=C(N[C@@H]1CCC[C@H](Nc2nc(-c3n[nH]c4ncc(F)cc34)ncc2F)C1)N1CC[C@@H](F)C1
Aldehyde oxidase [2]
  remaining at 4 h: 0.6%
[1]; Influenza A virus, MDCK, 20 h
  EC90: 0.001 µM
Aldehyde oxidase [3]
  remaining at 4 h: 98%
